Compounds with a hit are over-represented: about 3.8% of the library has one in this group of screens.
Kir21 block: blocks the mouse Kir2.1 inward-rectifier potassium channel. P35561. HEK293-Kir2.1, FluxOR thallium flux fluorescence; stronger effect = lower value. B-score at 10 µM. 0.85% of 310,000 active. AID 1672;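 active = fluorescence ratio B-score at or below minus 3 SD of library scores, with starting-brightness B-score within 2 SD, cut at about -4.2 in these data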;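 also: channel flux triggered by added potassium and thallium sulfate stimulus; B-score of peak minus minimum fluorescence over baseline after thallium stimulus; more negative B-score means stronger Kir2.1 block with less thallium influx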
hERG protect: compounds protecting human hERG from proarrhythmic drug block | CHO-hERG, FluxOR thallium flux, dofetilide IC70 present | activation (rescue from dofetilide block), less the hit threshold, % at 10 µM | 0.51% of 310,000 active | AID 1511;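 active = activation above the mean of controls blocked by dofetilide plus 5 SD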;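 also: thallium influx through hERG after potassium depolarization seen as dye fluorescence rise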
KCNQ1 pot: potentiates or activates the human KCNQ1 potassium channel; CHO-K1 KCNQ1, thallium flux FluxOR fluorescence; stronger effect = higher value; B-score at 10 µM; P51787; 0.35% of 310,000 active; AID 2648;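 active = fluorescence ratio B-score, a plate-corrected score, at least three library SD, with initial intensity B-score within 5 SD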
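System: Stable KCNQ1 CHO-K1 line | Incubation: 90 min dye loading and 20 min compound exposure, both at room temperature | Measure: Ratio B score | Medium: Assay buffer for compound exposure, DMSO matched across wells | Compound dosing: Single-concentration screen | Probe or stimulus: K+/Tl+ depolarizing stimulus | Measured by: Kinetic FluxOR fluorescence, 10 s baseline plus 110 s post-stimulus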
KCNK9 block: blocks the human KCNK9 two-pore domain potassium channel; Q9NPC2; AID 488922; HEK293 KCNK9, FluxOR thallium flux fluorescence; stronger effect = lower value; 1.2% of 310,000 active; B-score at 10 µM;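 active = ratio B-score over 3 SD below the library mean, with starting fluorescence within 5 SD of its mean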;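 also: negative B-score means less thallium flux so channel inhibition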
KCNQ1 inh: inhibitors of human KCNQ1 potassium channel; CHO-K1 KCNQ1, FluxOR thallium flux fluorescence; stronger effect = higher value; B-score at 10 µM; 1.3% of 310,000 active;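 active = compounds whose thallium flux B-score, printed positive for inhibition, exceeds three library SD while starting fluorescence stays within three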;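 also: channel opened by potassium depolarization with thallium stimulus after 20 min compound exposure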
KCNK3 block: human KCNK3 channel inhibition, primary screen | O14649 | CHO-KCNK3 thallium flux, FluxOR fluorescence; stronger effect = lower value | B-score at 10 µM | 0.84% of 340,000 active;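 active = B-score under library mean minus 4 SD, starting fluorescence ratio at most library mean plus 5 SD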;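 also: more negative B-score means stronger inhibition of thallium flux through KCNK3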
Target sequence (O14649 whole entry, looked up): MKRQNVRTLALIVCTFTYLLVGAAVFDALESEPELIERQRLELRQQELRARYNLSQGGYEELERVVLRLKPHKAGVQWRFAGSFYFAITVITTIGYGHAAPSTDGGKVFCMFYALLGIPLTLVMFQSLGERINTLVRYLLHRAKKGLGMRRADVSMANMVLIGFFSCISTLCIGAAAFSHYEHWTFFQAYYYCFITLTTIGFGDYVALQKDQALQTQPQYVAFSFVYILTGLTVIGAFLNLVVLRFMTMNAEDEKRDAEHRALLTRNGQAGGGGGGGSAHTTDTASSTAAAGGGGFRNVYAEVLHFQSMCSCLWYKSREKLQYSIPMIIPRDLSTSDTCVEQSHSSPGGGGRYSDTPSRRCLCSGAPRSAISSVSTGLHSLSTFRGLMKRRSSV
Active calls of the source: *; i = inactive; . = no result given.

SMILES	Kir21 block	hERG protect	KCNQ1 pot	KCNK9 block	KCNQ1 inh	KCNK3 block
Oc1ccc(C2NCc3ccccc3-n3cccc32)cc1Cl (configuration not stated)	-8.87*	-12.1	i	i	i	i
COc1ccc(NC(c2ccccc2)P(=O)(Oc2ccccc2)Oc2ccccc2)cc1 (configuration not stated)	-0.96	-3.7	i	-6.58*	i	i
CCCCCCCSc1cc(OC)c(CCN(C)C)cc1OC	-9.89*	-26.3	i	i	i	i
CCc1ccc2c(CN3CC=C(c4ccccc4)CC3)cc(=O)oc2c1	1.71	-10.1	i	i	i	i
COC(=O)C1=C(c2cccc(C#N)c2)C[C@@H]2CC[C@H]1N2C(=O)NCCOc1ccccc1Cl	.	.	.	.	.	i
Cc1ccc(-c2cc(-c3ccccc3)cc(-c3ccccc3)[n+]2-c2ccc(C(=O)O)cc2)cc1	1.07	-3.5	i	i	i	i
O=S(=O)(c1ccccc1)N1CCCCC1c1cccnc1 (configuration not stated)	-2.47	8.4*	i	i	i	i
COc1ccc(C(=O)C2CCCN(Cc3ccon3)C2)c(OC)c1 (configuration not stated)	-1.3	-4.5	i	i	i	i
O=c1[nH]c(=O)n(-c2cccc3ccccc23)c(O)c1/C=N/N1CCCCC1c1cccnc1 (configuration not stated)	0.5	-9.1	i	i	i	i
O=C(c1ccc(-c2ccccc2)cc1)C1CCCN(Cc2ccn[nH]2)C1 (configuration not stated)	-1.82	-8.9	8*	i	i	i
Fc1ccc(CN2CCN(c3ccc(Cl)cc3)CC2)cc1	-0.07	-6.2	i	i	i	i
Cc1cc(OCC(=O)O)c2c3c(c(=O)oc2c1)CCCC3	-0.28	-2.9	i	i	i	i
O=S(=O)(c1ccc(Cl)cc1)N1CCCC1c1cccnc1 (configuration not stated)	-5.18*	-3.5	i	i	i	i
CN(C)S(=O)(=O)c1cc(NC(=O)COC(=O)Cc2ccccc2)ccc1Cl	0.53	-4.8	i	i	6*	i
O=C(Cn1cc(C(=O)c2ccccc2)c2ccccc21)NCc1ccco1	-1.14	-8.1	i	-8.98*	i	i
O=C(CSC1c2ccccc2-c2ccccc21)N/N=C/c1ccccc1O	0.18	-12.3	i	i	9*	i
O=[N+]([O-])c1ccc(N2CCCCCC2)c2nonc12	-9.02	-21.4	i	i	i	i
CCC1C(c2ccccc2)NC(c2ccccc2)CC1(O)c1ccc(F)cc1 (configuration not stated)	-4.53*	-18.5	i	i	i	i
COc1ccccc1[As](=O)(O)CC(O)COc1ccc(Cl)cc1Cl (configuration not stated)	0.09	-3.6	i	i	i	.
C=CCn1c(O)c(C=Nc2ccc(F)cc2)c(=O)[nH]c1=O	1.08	-9.6	i	i	i	i
C=CCn1c(O)c(/C=C2/C=c3ccccc3=N2)c(=O)[nH]c1=S	-1.5	34.7*	i	i	i	i
Cc1c(CC(=O)N2C[C@H]3C[C@@H](C2)c2cccc(=O)n2C3)c(=O)oc2cc(O)c(Cl)cc12	0.93	-6.1	i	i	i	i
CCCCCCC(C)(C)c1ccc([C@@H]2C[C@H](O)CC[C@H]2CCCO)c(O)c1	.	.	.	.	.	-10.8*
Cn1c(=O)c2c(ncn2CCCl)n(C)c1=O	-0.09	-10.3	i	i	i	i
Oc1ccccc1C1NCc2ccccc2-n2cccc21 (configuration not stated)	-4.47*	-2.6	i	i	i	i
COc1cccc(OP(=O)(Nc2ccccc2)Oc2cccc(OC)c2)c1	-1.25	-4.6	i	i	i	-9.14*
Oc1cccc2cccnc12	-0.48	-1.7	i	-10.6*	i	.
COc1ccc(NP(=O)(Oc2ccc(Cl)cc2)Oc2ccc(Cl)cc2)cc1OC	0.75	-10.6	i	-7.05*	i	i
CN1CC(C(=O)c2cccc(C(F)(F)F)c2)C(c2ccc(Cl)cc2)C1 (configuration not stated)	-6.76*	-11.7	i	i	i	i

High-throughput results deposited in PubChem BioAssay by Johns Hopkins Ion Channel Center.
